Test results published in ChEMBL document CHEMBL5724801, “EUbOPEN Chemogenomics Library - Multiplex” (2024).
Values joined by “and” are separate entries in the source; they are usually repeats but may differ in a detail not shown here. Equal values may be shown once.

Tests used:
Type in all cases: toxicity, cell-based
[1] = system: Fibroblast; assay: Multiplex assay against human fibroblast
How it was run: (§1)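 Per cents of healthy-nucleus cells form the tubulin, mitochondrial-mass and membrane-permeability phenotype values. Live cells were stained at seeding with Hoechst33342, BioTracker Green Microtubule Cytoskeleton Dye, MitoTracker Red and Annexin V Alexa Fluor 680. After compound addition they were imaged on a CQ1 microscope at 37°C and 5% CO2, and CellPathfinder machine-learning gating split them into Hoechst high-intensity objects or normal cells, normal cells into healthy, pyknosed or fragmented nuclei, and pyknosed cells into mitotic or apoptotic.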

[2] = system: HEK-293T; assay: Multiplex assay against HEK293T; settings: human; how it was run: as §1
[3] = system: U2OS; assay: Multiplex assay against U2OS; settings: human; how it was run: as §1
[4] = 12 h, 1 µM, compound concentration 1 uM
[5] = 12 h, 10 µM, compound concentration 10 uM
[6] = 24 h, 1 µM, compound concentration 1 uM
[7] = 24 h, 10 µM, compound concentration 10 uM
[8] = 48 h, 1 µM, compound concentration 1 uM
[9] = 48 h, 10 µM, compound concentration 10 uM

## CN(C)CCOc1ccc(/C(=C(/CCCO)c2ccccc2)c2ccc(O)cc2)cc1
[1]; [4]
  Population Apoptotic (%): 9.46% and 11.76%
  Population Fragmented Nuclei (%): 12.72% and 6.58%
  Population Healthy Nuclei (%): 54.82% and 78.51%
  Population Hoechst High Intensity Objects (%): 0%
  Population Membrane Permeable-Phenotype (%): 2.4% and 1.12%
  Population Mitochondria Different-Phenotype (%): 12.8% and 16.2%
  Population Mitotic Cells (%): 90.54% and 88.24%
  Population Normal (%): 100%
  Population Pyknosed Nuclei (%): 32.46% and 14.91%
  Population Tubulin-Different-Phenotype (%): 20.8% and 30.73%
  Total Cell Count: 228
[1]; [5]
  Population Apoptotic (%): 12.82% and 32.5%
  Population Fragmented Nuclei (%): 12.81% and 6.25%
  Population Healthy Nuclei (%): 54.96% and 65.97%
  Population Hoechst High Intensity Objects (%): 0%
  Population Membrane Permeable-Phenotype (%): 12.03% and 4.21%
  Population Mitochondria Different-Phenotype (%): 33.83% and 24.74%
  Population Mitotic Cells (%): 87.18% and 67.5%
  Population Normal (%): 100%
  Population Pyknosed Nuclei (%): 32.23% and 27.78%
  Population Tubulin-Different-Phenotype (%): 69.92% and 80%
  Total Cell Count: 242 and 288
[1]; [6]
  Population Fragmented Nuclei (%): 7.69% and 4.15%
  Population Healthy Nuclei (%): 73.68% and 82.16%
  Population Hoechst High Intensity Objects (%): 0%
  Population Membrane Permeable-Phenotype (%): 2.2% and 3.03%
  Population Mitochondria Different-Phenotype (%): 9.34% and 7.58%
  Population Mitotic Cells (%): 93.48% and 78.79%
  Population Normal (%): 100%
  Population Pyknosed Nuclei (%): 18.62% and 13.69%
  Population Tubulin-Different-Phenotype (%): 22.53% and 32.32%
  Total Cell Count: 247 and 241
[1]; [7]
  Population Apoptotic (%): 20.78% and 46.67%
  Population Fragmented Nuclei (%): 6.59% and 4.58%
  Population Healthy Nuclei (%): 63.57% and 79.58%
  Population Hoechst High Intensity Objects (%): 0%
  Population Membrane Permeable-Phenotype (%): 6.1% and 8.41%
  Population Mitochondria Different-Phenotype (%): 37.8% and 22.57%
  Population Mitotic Cells (%): 79.22% and 53.33%
  Population Normal (%): 100%
  Population Pyknosed Nuclei (%): 29.84% and 15.85%
  Population Tubulin-Different-Phenotype (%): 85.37% and 84.07%
  Total Cell Count: 258 and 284
[1]; [8]
  Population Apoptotic (%): 53.33% and 35.71%
  Population Fragmented Nuclei (%): 8.78% and 7.97%
  Population Healthy Nuclei (%): 85.5% and 86.45%
  Population Hoechst High Intensity Objects (%): 0%
  Population Membrane Permeable-Phenotype (%): 0% and 4.61%
  Population Mitotic Cells (%): 46.67% and 64.29%
  Population Normal (%): 100%
  Population Pyknosed Nuclei (%): 5.73% and 5.58%
  Total Cell Count: 262 and 251
[1]; [9]
  Population Apoptotic (%): 35.29% and 73.91%
  Population Fragmented Nuclei (%): 11.83% and 8.67%
  Population Healthy Nuclei (%): 83.6% and 83.67%
  Population Hoechst High Intensity Objects (%): 0%
  Population Membrane Permeable-Phenotype (%): 2.89% and 5.58%
  Population Mitochondria Different-Phenotype (%): 6.75% and 12.75%
  Population Mitotic Cells (%): 64.71% and 26.09%
  Population Normal (%): 100%
  Population Pyknosed Nuclei (%): 4.57% and 7.67%
  Population Tubulin-Different-Phenotype (%): 53.05% and 80.48%
  Total Cell Count: 372 and 300
[2]; [4]
  Population Apoptotic (%): 11.33% and 11.76%
  Population Fragmented Nuclei (%): 1.07% and 2.99%
  Population Hoechst High Intensity Objects (%): 0%
  Population Membrane Permeable-Phenotype (%): 0.91% and 0%
  Population Mitochondria Different-Phenotype (%): 37.73% and 15.38%
  Population Mitotic Cells (%): 88.67% and 88.24%
  Population Normal (%): 100%
  Population Pyknosed Nuclei (%): 40.11% and 81.44%
  Total Cell Count: 374 and 167
[2]; [5]
  Population Apoptotic (%): 12.57% and 17.97%
  Population Fragmented Nuclei (%): 0.31% and 2.14%
  Population Hoechst High Intensity Objects (%): 0%
  Population Membrane Permeable-Phenotype (%): 0%
  Population Mitochondria Different-Phenotype (%): 37.01% and 22.22%
  Population Mitotic Cells (%): 87.43% and 82.03%
  Population Normal (%): 100%
  Population Pyknosed Nuclei (%): 59.87% and 91.43%
  Population Tubulin-Different-Phenotype (%): 44.09% and 66.67%
  Total Cell Count: 319 and 140
[2]; [6]
  Population Apoptotic (%): 20.61% and 15.97%
  Population Fragmented Nuclei (%): 0.56% and 3.01%
  Population Healthy Nuclei (%): 68.54% and 25.3%
  Population Hoechst High Intensity Objects (%): 0.37% and 0%
  Population Membrane Permeable-Phenotype (%): 1.09% and 2.38%
  Population Mitochondria Different-Phenotype (%): 18.85% and 28.57%
  Population Mitotic Cells (%): 79.39% and 84.03%
  Population Normal (%): 99.63% and 100%
  Population Pyknosed Nuclei (%): 30.9% and 71.69%
  Population Tubulin-Different-Phenotype (%): 22.68% and 21.43%
[2]; [7]
  Population Apoptotic (%): 44.56% and 45.71%
  Population Fragmented Nuclei (%): 1.1% and 3.91%
  Population Hoechst High Intensity Objects (%): 0%
  Population Membrane Permeable-Phenotype (%): 1.19% and 5.56%
  Population Mitochondria Different-Phenotype (%): 45.83% and 33.33%
  Population Mitotic Cells (%): 55.44% and 54.29%
  Population Normal (%): 100%
  Population Pyknosed Nuclei (%): 52.88% and 82.03%
  Population Tubulin-Different-Phenotype (%): 79.76% and 72.22%
  Total Cell Count: 365 and 128
[2]; [8]
  Population Apoptotic (%): 11.64% and 29.47%
  Population Fragmented Nuclei (%): 1.39% and 0.98%
  Population Healthy Nuclei (%): 85.94% and 52.45%
  Population Hoechst High Intensity Objects (%): 0.26% and 0%
  Population Membrane Permeable-Phenotype (%): 6.57% and 1.87%
  Population Mitochondria Different-Phenotype (%): 21.52% and 41.12%
  Population Mitotic Cells (%): 88.36% and 70.53%
  Population Normal (%): 99.74% and 100%
[2]; [9]
  Population Apoptotic (%): 39.36% and 66.67%
  Population Fragmented Nuclei (%): 0.98% and 2.22%
  Population Hoechst High Intensity Objects (%): 1.92% and 1.46%
  Population Membrane Permeable-Phenotype (%): 1.57% and 0%
  Population Mitochondria Different-Phenotype (%): 81.82% and 77.78%
  Population Mitotic Cells (%): 60.64% and 33.33%
  Population Normal (%): 98.08% and 98.54%
  Population Pyknosed Nuclei (%): 36.72% and 77.78%
[3]; [4]
  Population Apoptotic (%): 43.75% and 21.88%
  Population Fragmented Nuclei (%): 1.53% and 1.8%
  Population Healthy Nuclei (%): 90.31% and 79.04%
  Population Hoechst High Intensity Objects (%): 0%
  Population Membrane Permeable-Phenotype (%): 2.26% and 4.55%
  Population Mitotic Cells (%): 56.25% and 78.12%
  Population Normal (%): 100%
  Population Pyknosed Nuclei (%): 8.16% and 19.16%
  Population Tubulin-Different-Phenotype (%): 2.54% and 2.27%
  Total Cell Count: 392 and 167
[3]; [5]
  Population Apoptotic (%): 30.43% and 23.08%
  Population Fragmented Nuclei (%): 2.02% and 2.16%
  Population Healthy Nuclei (%): 71.39% and 69.78%
  Population Hoechst High Intensity Objects (%): 0%
  Population Membrane Permeable-Phenotype (%): 13.77% and 36.08%
  Population Mitotic Cells (%): 69.57% and 76.92%
  Population Normal (%): 100%
  Population Pyknosed Nuclei (%): 26.59% and 28.06%
  Population Tubulin-Different-Phenotype (%): 60.73% and 38.14%
  Total Cell Count: 346 and 139
[3]; [6]
  Population Apoptotic (%): 35.85% and 30.56%
  Population Fragmented Nuclei (%): 0.75% and 3.24%
  Population Healthy Nuclei (%): 89.35% and 80.09%
  Population Hoechst High Intensity Objects (%): 0%
  Population Membrane Permeable-Phenotype (%): 0.63% and 4.05%
  Population Mitotic Cells (%): 64.15% and 69.44%
  Population Normal (%): 100%
  Population Pyknosed Nuclei (%): 9.91% and 16.67%
  Population Tubulin-Different-Phenotype (%): 1.67% and 1.16%
  Total Cell Count: 535 and 216
[3]; [7]
  Population Apoptotic (%): 44.63% and 34.25%
  Population Fragmented Nuclei (%): 2.92% and 1.89%
  Population Healthy Nuclei (%): 67.64% and 52.2%
  Population Hoechst High Intensity Objects (%): 0%
  Population Membrane Permeable-Phenotype (%): 12.23% and 26.51%
  Population Mitotic Cells (%): 55.37% and 65.75%
  Population Normal (%): 100%
  Population Pyknosed Nuclei (%): 29.44% and 45.91%
  Population Tubulin-Different-Phenotype (%): 51.08% and 46.99%
  Total Cell Count: 411 and 159
[3]; [8]
  Population Apoptotic (%): 42.71% and 56.25%
  Population Fragmented Nuclei (%): 2% and 2.61%
  Population Healthy Nuclei (%): 87.88% and 81.7%
  Population Hoechst High Intensity Objects (%): 0.11% and 0%
  Population Membrane Permeable-Phenotype (%): 1.2% and 2%
  Population Mitotic Cells (%): 57.29% and 43.75%
  Population Normal (%): 99.89% and 100%
  Population Pyknosed Nuclei (%): 10.12% and 15.69%
  Population Tubulin-Different-Phenotype (%): 2.28% and 1.6%
[3]; [9]
  Population Apoptotic (%): 54.89% and 66.67%
  Population Fragmented Nuclei (%): 4.64% and 2.86%
  Population Healthy Nuclei (%): 74.08% and 49.14%
  Population Hoechst High Intensity Objects (%): 0%
  Population Mitotic Cells (%): 45.11% and 33.33%
  Population Normal (%): 100%
  Population Pyknosed Nuclei (%): 21.28% and 48%
  Population Tubulin-Different-Phenotype (%): 26.13% and 55.81%
